pKi: −log10 of the molar value.

Assay [1] concerns the target T1, 5-hydroxytryptamine receptor 1A (Rattus norvegicus, UniProt P19327).
T1 sequence (P19327 whole entry): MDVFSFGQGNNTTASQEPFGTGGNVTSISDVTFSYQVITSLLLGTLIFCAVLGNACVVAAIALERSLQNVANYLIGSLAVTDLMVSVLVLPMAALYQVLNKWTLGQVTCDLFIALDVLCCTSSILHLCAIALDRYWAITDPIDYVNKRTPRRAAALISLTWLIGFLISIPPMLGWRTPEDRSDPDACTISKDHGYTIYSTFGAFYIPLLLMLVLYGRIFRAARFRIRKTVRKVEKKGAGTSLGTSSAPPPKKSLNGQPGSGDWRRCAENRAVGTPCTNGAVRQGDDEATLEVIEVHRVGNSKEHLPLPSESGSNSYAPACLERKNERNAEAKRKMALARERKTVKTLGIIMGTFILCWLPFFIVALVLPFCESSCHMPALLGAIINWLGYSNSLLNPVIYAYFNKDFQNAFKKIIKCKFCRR
In words: Displacement of [3H]-8-OH-DPAT from Sprague-Dawley rat brain cortex serotonin 5-HT1A receptor after 30 mins by liquid scintillation counting. Particulars: read-out: Ki. The method, boiled down:
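Male Sprague-Dawley rat (180-220 g) cerebral cortex homogenized in 50 mM Tris-HCl pH 7.7, spun 50,000 g. [3H]-8-OH-DPAT 0.1 nM final, 30 min at 37 °C, GF/B filtration. Test compounds in ethanol or 5% DMSO, six concentrations in triplicate. IC50 by curve fitting, Ki by Cheng-Prusoff using Scatchard-derived KD.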

Assay [2] addresses T2, Adrenergic receptor alpha-2 (Rattus norvegicus, UniProt P22086+P19328+P22909).
T2 sequence (P22086 whole entry): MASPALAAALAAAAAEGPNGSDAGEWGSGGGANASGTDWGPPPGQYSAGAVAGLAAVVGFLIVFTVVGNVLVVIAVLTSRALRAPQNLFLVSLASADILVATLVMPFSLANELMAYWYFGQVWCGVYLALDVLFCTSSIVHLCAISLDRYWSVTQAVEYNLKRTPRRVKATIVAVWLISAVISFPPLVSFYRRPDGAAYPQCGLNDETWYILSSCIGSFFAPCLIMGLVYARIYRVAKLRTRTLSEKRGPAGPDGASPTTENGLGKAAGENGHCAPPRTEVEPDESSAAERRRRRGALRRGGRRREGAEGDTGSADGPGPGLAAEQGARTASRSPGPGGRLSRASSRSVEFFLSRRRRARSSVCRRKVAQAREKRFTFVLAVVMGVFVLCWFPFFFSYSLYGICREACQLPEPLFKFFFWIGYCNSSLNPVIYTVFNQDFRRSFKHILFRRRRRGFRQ
T2 sequence (P19328 whole entry): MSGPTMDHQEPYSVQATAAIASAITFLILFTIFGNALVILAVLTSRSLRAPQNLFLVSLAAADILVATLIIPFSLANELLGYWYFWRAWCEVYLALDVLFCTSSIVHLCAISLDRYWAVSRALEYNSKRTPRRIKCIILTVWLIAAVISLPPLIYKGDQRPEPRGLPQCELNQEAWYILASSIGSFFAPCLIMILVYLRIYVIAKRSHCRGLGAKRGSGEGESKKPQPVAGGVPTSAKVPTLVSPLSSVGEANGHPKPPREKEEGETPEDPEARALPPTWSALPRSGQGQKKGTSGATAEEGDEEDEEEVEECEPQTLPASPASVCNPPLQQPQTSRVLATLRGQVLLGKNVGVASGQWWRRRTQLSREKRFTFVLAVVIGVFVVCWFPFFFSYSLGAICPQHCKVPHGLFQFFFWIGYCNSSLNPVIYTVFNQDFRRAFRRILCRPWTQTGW
T2 sequence (P22909 whole entry): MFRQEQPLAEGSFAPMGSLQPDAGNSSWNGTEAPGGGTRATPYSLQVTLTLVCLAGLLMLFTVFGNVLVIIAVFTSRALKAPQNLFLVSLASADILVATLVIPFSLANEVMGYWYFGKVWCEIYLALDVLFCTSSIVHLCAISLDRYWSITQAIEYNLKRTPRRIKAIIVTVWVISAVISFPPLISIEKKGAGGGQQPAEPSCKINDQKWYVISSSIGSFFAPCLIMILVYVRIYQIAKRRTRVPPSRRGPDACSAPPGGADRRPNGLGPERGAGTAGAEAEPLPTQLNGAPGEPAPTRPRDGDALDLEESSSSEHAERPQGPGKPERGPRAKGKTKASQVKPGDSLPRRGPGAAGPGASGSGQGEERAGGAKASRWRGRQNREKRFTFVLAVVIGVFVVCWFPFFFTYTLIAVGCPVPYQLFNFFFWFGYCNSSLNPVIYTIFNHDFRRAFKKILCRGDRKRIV
In words: Displacement of [3H]yohimbine from rat brain cortex adrenergic alpha2 receptor after 30 mins by liquid scintillation counting. The method, boiled down: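 Cortex homogenized in 5 mM Tris-HCl, 5 mM EDTA pH 7.3, spun three times at 50,000 g, resuspended in 50 mM Tris-HCl, 0.5 mM EDTA pH 7.5. [3H]yohimbine 1 nM final, 10 mg fresh tissue, 30 min at 25 °C. Phentolamine defined nonspecific binding. Ki by Cheng-Prusoff.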
Background: In a radioligand displacement assay an active substance lowers the binding of a labelled ligand.

For assay [3], the target named is 5-hydroxytryptamine receptor 2A (Rattus norvegicus) (UniProt P14842). In words: Displacement of [3H]ketanserin from Sprague-Dawley rat brain cortex serotonin 5-HT2A receptor at 0.001 uM after 15 mins by liquid scintillation counting.
5-hydroxytryptamine receptor 2A (Rattus norvegicus), sequence (P14842 whole entry): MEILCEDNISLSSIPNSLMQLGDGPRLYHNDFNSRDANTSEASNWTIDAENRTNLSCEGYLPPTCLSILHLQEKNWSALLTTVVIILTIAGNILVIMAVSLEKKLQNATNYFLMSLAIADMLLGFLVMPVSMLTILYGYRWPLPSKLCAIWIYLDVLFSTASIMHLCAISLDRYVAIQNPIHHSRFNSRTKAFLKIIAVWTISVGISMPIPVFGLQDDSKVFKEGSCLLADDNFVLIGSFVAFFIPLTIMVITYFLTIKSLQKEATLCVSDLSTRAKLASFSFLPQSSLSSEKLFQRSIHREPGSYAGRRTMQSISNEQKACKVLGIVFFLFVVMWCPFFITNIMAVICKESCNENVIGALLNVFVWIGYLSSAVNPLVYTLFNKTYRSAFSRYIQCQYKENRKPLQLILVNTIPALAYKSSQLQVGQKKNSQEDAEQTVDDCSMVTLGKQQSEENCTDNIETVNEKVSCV
Assay [4] shares this target. In words: Displacement of [3H]ketanserin from Sprague-Dawley rat brain cortex serotonin 5-HT2A receptor at 0.00001 uM after 15 mins by liquid scintillation counting.
Assay [5] has the same target. In words: Displacement of [3H]ketanserin from Sprague-Dawley rat brain cortex serotonin 5-HT2A receptor at 0.0000001 uM after 15 mins by liquid scintillation counting.

Turning to `N#C/N=C(\NCCCN1CCN(c2ccccn2)CC1)c1ccccn1`, the pKi – broadly, the negative decadic logarithm of the Ki, by convention in mol/L – in assay [1] was 7.51. The Ki (usually a dissociation constant, usually derived from enzyme kinetics or from competition with a known ligand) in assay [2] is reported as more than 10000 nM.

Consider `N#C/N=C(\NCCCN1CCN(c2cccc(C(F)(F)F)c2)CC1)c1ccccn1`, for which the pKi in assay [1] is 8.88. Moreover, in assay [2], the Ki is given as more than 10000 nM. Further, the figures for the inhibition in assay [3], in assay [4] and in assay [5] were 85.9%, 62.8% and 34.9%, respectively.

Consider `N#C/N=C(\NCCCN1CCN(c2ncccn2)CC1)c1ccccn1`, for which the pKi in assay [1] is 5.51. Moreover, the inhibition – broadly, how much of the control response was suppressed – is 70.4% in assay [3], 44.3% in assay [4] and 24.2% in assay [5].

Take `CCOc1ccccc1N1CCN(CCCN/C(=N\C#N)c2ccccn2)CC1`: in assay [1], the pKi is 7.76. This molecule also had a Ki in assay [2] of 571 nM.

For the molecule `Cc1cccc(N2CCN(CCCN/C(=N\C#N)c3ccccn3)CC2)c1C`, the pKi in assay [1] was 7.52. Also, the Ki in assay [2] amounted to 318 nM.

For the molecule `COc1ccccc1N1CCN(CCCN/C(=N\C#N)c2ccccn2)CC1`, in assay [1], the pKi was 8.33. In assay [2], this molecule displayed a Ki of 245 nM. Besides, the inhibition in assay [3] worked out at 95.1%; in assay [4], 65.9%; in assay [5], 21.9%.

For the origin of these results see ChEMBL document CHEMBL1926621, “New potent 5-HT(2A) receptor ligands containing an N'-cyanopicolinamidine nucleus: Synthesis and in vitro pharmacological evaluation” (Eur J Med Chem, 2012).
